Assay results reported in ChEMBL document CHEMBL4680220, “Synthesis and biological evaluation of acridine-based histone deacetylase inhibitors as multitarget agents against Alzheimer's disease” (Eur J Med Chem, 2020).

Key:
[1] = biological target: Acetylcholinesterase (Homo sapiens, UniProt P22303); experiment: Inhibition of recombinant human C-terminal 6His-tagged AChE (Glu32 to Leu614 residues) expressed in CHO cells using acetylthiocholine iodide as substrate preincubated for 5 mins measured after 15 mins by DTNB reagent based assay
Method in brief: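 Enzyme, compounds, acetylthiocholine iodide and DTNB diluted in 100 mM phosphate buffer pH 7.4. AChE was preincubated with the compound at varying concentrations for 5 min at 37 °C. The reaction was started with 1 mM ATCI solution and run 15 min at 37 °C. 2 mM DTNB solution was then added for 5 min. Absorbance read at 412 nm. IC50 set 0.1% DMSO wells as 100% and no-enzyme wells as 0%. Run in triplicate.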

[2] = biological target: Class 1 histone deacetylase (Homo sapiens, UniProt Q13547+O15379+Q92769+Q9BY41); experiment: Inhibition of class 1 HDAC in human HeLa cell nuclear extract using Boc-Lys(Ac)-AMC as substrate preincubated for 5 mins followed by substrate addition and measured after 30 mins by fluorescence assay; assay type: cell-based
[3] = biological target: T1, Histone deacetylase 7 (Homo sapiens, UniProt Q8WUI4); experiment: Inhibition of recombinant human N-terminal GST-tagged HDAC7 (518 to end residues) expressed in baculovirus infected Sf9 cells using fluorogenic HDAC 2A substrate preincubated for 5 mins followed by substrate addition and measured after 30 mins by fluorescence assay
T1 sequence (Q8WUI4 whole entry): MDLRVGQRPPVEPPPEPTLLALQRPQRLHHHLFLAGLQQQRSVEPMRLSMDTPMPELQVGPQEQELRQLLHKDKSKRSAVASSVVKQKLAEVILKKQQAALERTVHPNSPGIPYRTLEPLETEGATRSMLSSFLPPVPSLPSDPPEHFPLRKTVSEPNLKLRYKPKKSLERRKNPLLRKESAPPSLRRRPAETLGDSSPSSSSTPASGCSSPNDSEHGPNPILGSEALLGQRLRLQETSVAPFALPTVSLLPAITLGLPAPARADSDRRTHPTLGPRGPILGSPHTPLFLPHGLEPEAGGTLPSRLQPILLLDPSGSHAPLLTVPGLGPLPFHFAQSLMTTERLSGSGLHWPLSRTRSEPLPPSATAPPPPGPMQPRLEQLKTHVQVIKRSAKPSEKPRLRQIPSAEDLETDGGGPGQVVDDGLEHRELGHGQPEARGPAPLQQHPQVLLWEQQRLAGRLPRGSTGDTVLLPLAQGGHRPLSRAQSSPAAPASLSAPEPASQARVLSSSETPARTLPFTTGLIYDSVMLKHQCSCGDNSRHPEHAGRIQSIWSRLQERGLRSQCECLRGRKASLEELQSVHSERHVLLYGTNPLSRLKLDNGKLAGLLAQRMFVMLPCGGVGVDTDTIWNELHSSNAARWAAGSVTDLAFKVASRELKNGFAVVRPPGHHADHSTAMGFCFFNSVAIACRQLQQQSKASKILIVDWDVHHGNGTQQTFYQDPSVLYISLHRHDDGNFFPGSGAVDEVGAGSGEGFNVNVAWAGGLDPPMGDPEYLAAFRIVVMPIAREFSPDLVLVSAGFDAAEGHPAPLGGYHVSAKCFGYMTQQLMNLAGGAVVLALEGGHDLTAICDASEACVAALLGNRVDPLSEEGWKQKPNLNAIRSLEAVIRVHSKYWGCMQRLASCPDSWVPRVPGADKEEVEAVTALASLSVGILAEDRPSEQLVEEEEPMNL

[4] = biological target: Histone deacetylase 4 (Homo sapiens, UniProt P56524); experiment: Inhibition of recombinant human N-terminal GST-tagged/C-terminal His-tagged HDAC4 (627 to 1084 residues) expressed in baculovirus expression system using Boc-Lys(TFA)-AMC as substrate preincubated for 5 mins followed by substrate addition and measured after 30 mins by fluorescence assay
[5] = biological target: Histone deacetylase 5 (Homo sapiens, UniProt Q9UQL6); experiment: Inhibition of recombinant human C-terminal His-tagged HDAC5 (656 to 1122 residues) expressed in baculovirus infected Sf9 insect cells using fluorogenic HDAC 2A substrate preincubated for 5 mins followed by substrate addition and measured after 30 mins by fluorescence assay
[6] = biological target: Histone deacetylase 9 (Homo sapiens, UniProt Q9UKV0); experiment: Inhibition of recombinant human C-terminal His-tagged HDAC9 (604 to 1066 residues) expressed in baculovirus infected Sf9 cells using fluorogenic HDAC 2A substrate preincubated for 5 mins followed by substrate addition and measured after 30 mins by fluorescence assay
[7] = biological target: T2, Protein deacetylase HDAC6 (Homo sapiens, UniProt Q9UBN7); experiment: Inhibition of recombinant human full-length N-terminal GST-tagged HDAC6 expressed in baculovirus infected Sf9 insect cells using Boc-Lys(Ac)-AMC as substrate preincubated for 5 mins followed by substrate addition and measured after 30 mins by fluorescence assay
T2 sequence (Q9UBN7 whole entry): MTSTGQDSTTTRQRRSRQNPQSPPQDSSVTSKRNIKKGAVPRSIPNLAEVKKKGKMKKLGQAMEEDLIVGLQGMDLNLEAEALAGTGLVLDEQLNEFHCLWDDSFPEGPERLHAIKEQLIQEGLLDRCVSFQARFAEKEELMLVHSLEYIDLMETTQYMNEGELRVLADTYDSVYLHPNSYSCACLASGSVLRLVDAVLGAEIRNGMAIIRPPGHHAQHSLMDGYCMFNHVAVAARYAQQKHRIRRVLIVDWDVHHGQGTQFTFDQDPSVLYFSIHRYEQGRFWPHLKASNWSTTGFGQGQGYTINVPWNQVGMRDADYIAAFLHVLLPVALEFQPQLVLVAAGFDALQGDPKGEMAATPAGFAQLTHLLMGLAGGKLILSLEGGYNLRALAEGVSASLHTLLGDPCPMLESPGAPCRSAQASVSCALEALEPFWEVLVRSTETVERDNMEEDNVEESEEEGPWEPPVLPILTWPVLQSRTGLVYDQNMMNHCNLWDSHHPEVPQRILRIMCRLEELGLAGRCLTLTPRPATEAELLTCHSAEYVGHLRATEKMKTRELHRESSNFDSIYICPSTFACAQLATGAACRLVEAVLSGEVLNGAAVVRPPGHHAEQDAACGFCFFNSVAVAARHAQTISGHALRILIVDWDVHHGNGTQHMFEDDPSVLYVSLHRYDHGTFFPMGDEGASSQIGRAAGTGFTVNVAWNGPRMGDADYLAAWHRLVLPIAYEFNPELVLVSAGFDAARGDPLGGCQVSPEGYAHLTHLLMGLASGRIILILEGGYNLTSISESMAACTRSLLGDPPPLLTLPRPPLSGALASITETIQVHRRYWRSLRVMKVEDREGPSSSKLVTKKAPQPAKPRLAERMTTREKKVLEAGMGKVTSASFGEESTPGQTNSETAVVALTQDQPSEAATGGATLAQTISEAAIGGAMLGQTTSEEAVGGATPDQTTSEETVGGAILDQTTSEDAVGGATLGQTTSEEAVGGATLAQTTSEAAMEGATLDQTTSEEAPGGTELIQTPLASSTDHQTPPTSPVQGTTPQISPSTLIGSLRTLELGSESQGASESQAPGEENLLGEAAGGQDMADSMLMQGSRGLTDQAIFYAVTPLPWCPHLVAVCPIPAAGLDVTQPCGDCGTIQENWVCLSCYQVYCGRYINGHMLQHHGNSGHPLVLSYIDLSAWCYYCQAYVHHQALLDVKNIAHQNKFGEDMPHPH

[8] = biological target: T3, Amyloid-beta precursor protein (Homo sapiens, UniProt P05067); experiment: Inhibition of amyloid beta (1 to 42) (unknown origin) self aggregation after 24 hrs by thioflavin-T fluorescence method
Method in brief: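 ThT aggregation assay. Compound at varying concentrations combined with 10 µM Aβ1-42 (1 mM DMSO stock), 10 µM ThT, 1 mM EDTA in 50 mM phosphate buffer (150 mM NaCl, pH 7.4). Incubated 24 h at 37 °C with shaking at 700 rpm; fluorescence ex 440/em 486 nm. 0.1% DMSO wells = 100% aggregation; compound wells without Aβ = background. IC50 from triplicates.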

[9] = biological target: T3, Amyloid-beta precursor protein; experiment: Disaggregation of self-induced amyloid beta (1 to 42) (unknown origin) preformed fibrils at 10 uM measured after 24 hrs by thioflavin-T fluorescence assay relative to control
Method in brief: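 Aβ1-42 (10 µM) with 10 µM ThT and 1 mM EDTA in 50 mM phosphate buffer (150 mM NaCl, pH 7.4) pre-aggregated 24 h at 37 °C, 700 rpm; fluorescence read (ex 440/em 486 nm). Compound then added and incubated a further 24 h at 37 °C before re-reading. Disaggregation = (first − second reading)/first reading. Triplicate.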

[10] = Elimination rate constant in human liver microsomes at 1 uM preincubated for 3 mins followed by NADPH addition and measured up to 60 mins by LC-MS/MS analysis; assay type: ADME, Microsome; details: time <=63 min
Method in brief: (§1)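 Mixed-gender human liver microsomes with test article at 1 µM final. Testosterone (5 µM) run separately as control. Mixture without cofactor equilibrated 3 min at 37 °C in a shaking water bath, then started with cofactor. Aliquots taken at 0, 10, 20, 30 and 60 min. CLint = k/P, where k is the elimination rate constant and P is the incubation protein concentration.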

[11] = Half life in human liver microsomes at 1 uM preincubated for 3 mins followed by NADPH addition and measured up to 60 mins by LC-MS/MS analysis; assay type: ADME, Microsome; details: time <=63 min; method in brief: as §1
[12] = Intrinsic clearance in human liver microsomes at 1 uM preincubated for 3 mins followed by NADPH addition and measured up to 60 mins by LC-MS/MS analysis; assay type: ADME, Microsome; details: 1 h, time <=63 min; method in brief: as §1

Sequence of Acetylcholinesterase (P22303 whole entry): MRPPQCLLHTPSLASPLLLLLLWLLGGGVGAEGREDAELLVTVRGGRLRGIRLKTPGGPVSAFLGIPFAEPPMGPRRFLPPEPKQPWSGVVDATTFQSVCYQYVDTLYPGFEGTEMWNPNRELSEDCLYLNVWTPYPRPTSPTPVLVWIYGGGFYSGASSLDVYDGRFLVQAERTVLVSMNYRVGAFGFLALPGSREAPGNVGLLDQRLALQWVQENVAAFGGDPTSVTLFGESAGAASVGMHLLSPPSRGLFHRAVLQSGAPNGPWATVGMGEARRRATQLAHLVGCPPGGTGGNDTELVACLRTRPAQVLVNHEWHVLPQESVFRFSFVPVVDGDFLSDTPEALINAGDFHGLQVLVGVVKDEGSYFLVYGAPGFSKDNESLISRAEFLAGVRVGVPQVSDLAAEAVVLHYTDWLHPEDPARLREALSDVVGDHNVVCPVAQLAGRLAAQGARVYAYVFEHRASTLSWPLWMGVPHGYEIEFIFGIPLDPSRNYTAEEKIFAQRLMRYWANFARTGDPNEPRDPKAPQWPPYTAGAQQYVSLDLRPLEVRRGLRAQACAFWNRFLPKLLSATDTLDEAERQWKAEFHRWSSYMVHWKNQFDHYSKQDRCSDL
Sequence of Histone deacetylase 4 (P56524 whole entry, the tested form may be a part): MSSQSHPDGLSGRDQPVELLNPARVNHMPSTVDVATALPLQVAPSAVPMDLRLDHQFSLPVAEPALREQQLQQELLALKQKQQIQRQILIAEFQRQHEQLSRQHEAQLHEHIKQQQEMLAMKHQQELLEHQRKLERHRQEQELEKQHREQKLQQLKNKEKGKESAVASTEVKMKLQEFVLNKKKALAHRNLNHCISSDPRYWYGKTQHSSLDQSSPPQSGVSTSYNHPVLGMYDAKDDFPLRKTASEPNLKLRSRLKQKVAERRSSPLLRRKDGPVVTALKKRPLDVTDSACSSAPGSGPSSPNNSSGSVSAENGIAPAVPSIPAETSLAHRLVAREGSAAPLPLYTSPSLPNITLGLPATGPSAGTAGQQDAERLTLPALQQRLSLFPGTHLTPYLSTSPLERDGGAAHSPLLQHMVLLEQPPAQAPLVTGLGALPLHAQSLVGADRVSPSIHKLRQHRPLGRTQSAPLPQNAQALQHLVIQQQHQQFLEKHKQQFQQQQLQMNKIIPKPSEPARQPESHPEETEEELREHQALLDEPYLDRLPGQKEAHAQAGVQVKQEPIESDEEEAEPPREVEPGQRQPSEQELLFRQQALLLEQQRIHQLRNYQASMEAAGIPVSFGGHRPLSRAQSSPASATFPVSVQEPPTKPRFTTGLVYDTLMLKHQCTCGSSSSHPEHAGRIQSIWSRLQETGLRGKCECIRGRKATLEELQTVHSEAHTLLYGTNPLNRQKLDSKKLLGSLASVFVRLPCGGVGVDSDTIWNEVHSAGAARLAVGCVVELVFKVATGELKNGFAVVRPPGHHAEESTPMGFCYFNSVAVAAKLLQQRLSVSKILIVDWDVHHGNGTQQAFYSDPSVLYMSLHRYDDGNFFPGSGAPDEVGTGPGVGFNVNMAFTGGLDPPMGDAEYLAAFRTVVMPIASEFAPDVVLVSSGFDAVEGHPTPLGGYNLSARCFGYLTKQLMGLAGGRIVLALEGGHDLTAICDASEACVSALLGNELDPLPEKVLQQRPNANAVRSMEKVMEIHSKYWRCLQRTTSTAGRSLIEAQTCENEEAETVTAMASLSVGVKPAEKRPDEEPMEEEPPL
T3 sequence (P05067 whole entry): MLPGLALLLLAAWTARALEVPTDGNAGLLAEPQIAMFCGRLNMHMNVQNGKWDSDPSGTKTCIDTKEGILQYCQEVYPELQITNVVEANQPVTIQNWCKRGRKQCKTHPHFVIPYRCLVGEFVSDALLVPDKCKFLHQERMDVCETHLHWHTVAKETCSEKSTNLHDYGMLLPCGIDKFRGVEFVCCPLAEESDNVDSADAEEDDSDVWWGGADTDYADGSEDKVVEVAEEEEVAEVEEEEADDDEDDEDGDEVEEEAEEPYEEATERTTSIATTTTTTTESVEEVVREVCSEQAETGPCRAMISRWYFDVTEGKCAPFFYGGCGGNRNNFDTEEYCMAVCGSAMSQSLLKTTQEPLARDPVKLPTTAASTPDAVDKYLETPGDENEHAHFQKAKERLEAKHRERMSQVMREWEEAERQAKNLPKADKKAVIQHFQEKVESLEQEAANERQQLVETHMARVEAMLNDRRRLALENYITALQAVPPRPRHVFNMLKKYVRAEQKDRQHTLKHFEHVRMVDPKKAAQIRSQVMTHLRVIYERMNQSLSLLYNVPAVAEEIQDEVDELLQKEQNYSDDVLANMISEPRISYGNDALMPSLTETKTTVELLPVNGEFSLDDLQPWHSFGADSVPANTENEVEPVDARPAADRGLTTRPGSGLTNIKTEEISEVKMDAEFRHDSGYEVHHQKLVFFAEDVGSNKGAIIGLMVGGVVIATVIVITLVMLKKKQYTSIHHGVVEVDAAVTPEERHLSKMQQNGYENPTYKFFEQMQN
Sequence of Histone deacetylase 9 (Q9UKV0 whole entry, the tested form may be a part): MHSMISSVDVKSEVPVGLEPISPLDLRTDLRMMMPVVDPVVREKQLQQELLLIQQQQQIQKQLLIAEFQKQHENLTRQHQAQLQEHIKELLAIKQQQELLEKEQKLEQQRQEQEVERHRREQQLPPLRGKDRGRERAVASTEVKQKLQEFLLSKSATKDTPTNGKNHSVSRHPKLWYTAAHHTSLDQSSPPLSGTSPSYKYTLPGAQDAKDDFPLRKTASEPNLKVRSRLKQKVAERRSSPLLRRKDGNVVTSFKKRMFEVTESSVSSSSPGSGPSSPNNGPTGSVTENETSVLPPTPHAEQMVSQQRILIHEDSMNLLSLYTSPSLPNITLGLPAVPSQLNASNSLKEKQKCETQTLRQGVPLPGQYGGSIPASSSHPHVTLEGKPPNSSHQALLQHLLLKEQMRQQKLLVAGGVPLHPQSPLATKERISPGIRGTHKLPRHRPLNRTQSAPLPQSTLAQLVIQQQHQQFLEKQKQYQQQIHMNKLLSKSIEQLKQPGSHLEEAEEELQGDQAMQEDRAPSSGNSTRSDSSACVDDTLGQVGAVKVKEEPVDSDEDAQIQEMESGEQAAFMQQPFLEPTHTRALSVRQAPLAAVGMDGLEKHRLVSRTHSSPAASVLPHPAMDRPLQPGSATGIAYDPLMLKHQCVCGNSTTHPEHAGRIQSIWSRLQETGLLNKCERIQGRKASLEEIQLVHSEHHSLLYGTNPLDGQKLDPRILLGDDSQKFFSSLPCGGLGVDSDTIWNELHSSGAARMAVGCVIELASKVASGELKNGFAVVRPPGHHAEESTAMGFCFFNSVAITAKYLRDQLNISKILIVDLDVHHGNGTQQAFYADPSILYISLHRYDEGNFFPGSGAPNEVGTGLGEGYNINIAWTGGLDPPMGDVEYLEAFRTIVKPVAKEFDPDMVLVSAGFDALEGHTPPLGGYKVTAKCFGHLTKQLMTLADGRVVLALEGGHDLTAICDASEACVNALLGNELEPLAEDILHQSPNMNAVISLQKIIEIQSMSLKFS
Sequence of Histone deacetylase 5 (Q9UQL6 whole entry, the tested form may be a part): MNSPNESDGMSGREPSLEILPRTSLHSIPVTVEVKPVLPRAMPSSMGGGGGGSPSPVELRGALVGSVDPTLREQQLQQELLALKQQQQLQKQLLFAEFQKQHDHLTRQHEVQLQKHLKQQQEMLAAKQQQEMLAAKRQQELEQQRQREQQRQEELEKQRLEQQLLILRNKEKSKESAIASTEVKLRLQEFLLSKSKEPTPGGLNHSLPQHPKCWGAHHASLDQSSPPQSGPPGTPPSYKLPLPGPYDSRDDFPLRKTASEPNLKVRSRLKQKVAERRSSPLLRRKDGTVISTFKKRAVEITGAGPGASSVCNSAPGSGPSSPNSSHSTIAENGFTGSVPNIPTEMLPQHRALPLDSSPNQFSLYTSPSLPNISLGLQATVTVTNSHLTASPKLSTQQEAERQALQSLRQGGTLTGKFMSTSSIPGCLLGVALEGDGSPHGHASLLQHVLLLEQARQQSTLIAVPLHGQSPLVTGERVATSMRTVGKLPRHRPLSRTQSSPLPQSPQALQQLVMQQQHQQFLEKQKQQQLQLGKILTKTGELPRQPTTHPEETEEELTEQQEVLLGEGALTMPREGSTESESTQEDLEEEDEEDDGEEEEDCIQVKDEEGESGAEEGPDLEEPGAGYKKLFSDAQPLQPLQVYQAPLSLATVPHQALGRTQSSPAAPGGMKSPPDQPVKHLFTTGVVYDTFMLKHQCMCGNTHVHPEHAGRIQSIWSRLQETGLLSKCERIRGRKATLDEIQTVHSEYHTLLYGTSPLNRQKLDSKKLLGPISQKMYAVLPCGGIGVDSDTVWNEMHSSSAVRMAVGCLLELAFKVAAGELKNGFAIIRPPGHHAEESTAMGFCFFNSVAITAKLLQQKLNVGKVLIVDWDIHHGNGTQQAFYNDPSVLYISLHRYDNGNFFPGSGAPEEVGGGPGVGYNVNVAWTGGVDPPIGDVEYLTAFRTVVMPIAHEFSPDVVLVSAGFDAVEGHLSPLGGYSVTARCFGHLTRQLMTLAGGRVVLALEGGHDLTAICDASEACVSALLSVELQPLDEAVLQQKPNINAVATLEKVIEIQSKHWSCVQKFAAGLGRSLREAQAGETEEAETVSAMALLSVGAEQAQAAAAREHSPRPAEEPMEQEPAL

Row | SMILES | IC50 [1] | IC50 [2] | IC50 [3] | IC50 [4] | IC50 [5] | IC50 [6] | IC50 [7] | IC50 [8] | inhibition [9] | k el at 1 h, 1 µM [10] | half-life at 1 µM [11] | CLint [12]
1 | c1ccc2nc3ccccc3cc2c1 [ACRIDINE] | 6.84 µM |  |  |  |  |  |  |  |  |  |  | 
2 | O=C(NO)c1ccc(Nc2c3c(nc4ccccc24)CCCC3)cc1 | 1.97 µM | > 40 µM | > 40 µM | > 40 µM | 17.5 µM | > 40 µM | 3.55 µM | > 20 µM | 0% |  |  | 
3 | O=C(Cc1ccc(Nc2c3ccccc3nc3ccccc23)cc1)NO |  | 2.07 µM | 1.94 µM | 26.6 µM | 1.66 µM | 6.42 µM | 0.074 µM |  |  |  |  | 
4 | O=C(NO)c1ccc(Nc2c3ccccc3nc3ccc(OCc4ccccc4)cc23)cc1 | 2.64 µM | 3.5 µM | 3.1 µM | 1.21 µM | 0.43 µM | 1.25 µM | 0.22 µM | 3 µM | 57% |  |  | 
5 | O=C(CCc1ccc(Nc2c3ccccc3nc3ccccc23)cc1)NO |  | 0.1 µM |  | 7.06 µM | 2.58 µM | 29 µM | 0.14 µM |  |  |  |  | 
6 | O=C(NO)c1ccc(Nc2c3ccccc3nc3ccc(OC(F)(F)F)cc23)cc1 | 3.65 µM | 0.67 µM |  | 14.7 µM | 15.8 µM | 31.1 µM | 0.029 µM | 3.5 µM | 53% |  |  | 
7 | COc1ccc2nc3cc(Cl)ccc3c(Nc3ccc(C(=O)NO)cc3)c2n1 | 9.25 µM | 0.8 µM |  | > 40 µM | 15.2 µM | > 40 µM | 0.34 µM | 34.9 µM | 53% |  |  | 
8 | O=C(CCCCCCC(=O)Nc1ccccc1)NO [VORINOSTAT] |  |  |  |  |  |  |  | > 20 µM | 0% |  |  | 
9 | C[C@]12CC[C@H]3[C@@H](CCC4=CC(=O)CC[C@@]43C)[C@@H]1CC[C@@H]2O [TESTOSTERONE] |  |  |  |  |  |  |  |  |  | 0.00045 s⁻¹ | 25.7 min | 54 µL/min/mg
10 | O=C(NO)c1ccc(Nc2c3ccccc3nc3ccc(F)cc23)cc1 | 0.6 µM | 0.25 µM |  | 3.04 µM | 0.69 µM | 0.52 µM | 0.029 µM | > 20 µM | 38% |  |  | 
11 | O=C(NO)c1ccc(Nc2ccnc3ccccc23)cc1 | 0.83 µM | 0.6 µM |  | > 40 µM | 3.37 µM | 13.2 µM | 0.039 µM | > 20 µM | 0% |  |  | 
12 | O=C(NO)c1cccc(Nc2c3ccccc3nc3ccccc23)c1 |  | > 40 µM |  | 29.4 µM | 20.8 µM | 12.2 µM | 4.69 µM |  |  |  |  | 
13 | COc1cc2nc3ccccc3c(Nc3ccc(C(=O)NO)cc3)c2c(OC)c1OC | 0.64 µM | 0.81 µM | 4.57 µM | 15.7 µM | 4.23 µM | 4.95 µM | 0.16 µM | 13 µM | 42% |  |  | 
14 | O=c1c(O)c(-c2ccc(O)cc2O)oc2cc(O)cc(O)c12 [MORIN] |  |  |  |  |  |  |  | 8.5 µM |  |  |  | 
